Results from different studies.
Compare with care: the assays were run in different laboratories.
Observed: thermal stability
Technique: DSF
DCLK1: Serine/threonine-protein kinase DCLK1 (DCLK1, Homo sapiens, UniProt O15075)
lecA: PA-I galactophilic lectin (lecA, Pseudomonas aeruginosa, UniProt Q05097)
SIRT2: NAD-dependent protein deacetylase sirtuin-2 (SIRT2, Homo sapiens, UniProt Q8IXJ6)
GAK: Cyclin-G-associated kinase (GAK, Homo sapiens, UniProt O14976)

Cn1c2c(c3ccc(Cl)c(Cl)c31)C(C#N)C1(CCCC1)NC2=O (centres unmarked)
ΔTm (DCLK1; 10 µM): 0 °C

Cc1ccc(O)c(O)c1
ΔTm (lecA; 4 mM): -11 °C

COCCn1cc(COc2cccc(Cc3cnc(NC(=O)CSc4nc(-c5ccccc5)cc(-c5ccccc5)n4)s3)c2)nn1
ΔTm (SIRT2; 25 µM): 1.4 °C

COc1ccc2nccc(Nc3cc(OC)c(OC)c(OC)c3)c2c1
ΔTm (GAK; 10 µM): 6 °C

Cc1ccc(Cn2cc(COc3cccc(Cc4cnc(NC(=O)CSc5nc(C)cc(C)n5)s4)c3)nn2)cc1
ΔTm (SIRT2; 25 µM): 5.35 °C

O=C(c1ccccc1)c1ccc(O)c(O)c1
ΔTm (lecA; 4 mM): 0.4 °C

Cn1c2c(c3ccc(Cl)c(Cl)c31)C(C#N)C(C)(C)NC2=O (centres unmarked)
ΔTm (DCLK1; 10 µM): 0.4 °C

FC(F)(F)c1ccc2nccc(Nc3cccc(I)c3)c2c1
ΔTm (GAK; 10 µM): 2.6 °C
